# Measured values: ChEMBL document CHEMBL1287760, “Optimization of purine-nitrile TbcatB inhibitors for use in vivo and evaluation of efficacy in murine models” (Bioorg Med Chem, 2010)
# The source made the active and inactive calls. The rule behind the calls is not given here.
# Tests used:
# [1] = Chemical stability in phosphate buffered saline at pH 5 after 14 days; assay type: physicochemical; settings: buffer, pH 5, 336 h
# In short: (§1)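 Stability in PBS (pH 3, 5 and 7.4) followed over 14 days for non-metabolic degradation.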
# [2] = Chemical stability in phosphate buffered saline at pH 7.4 after 14 days; assay type: physicochemical; settings: buffer, pH 7.4, 336 h; in short: as §1
# [3] = Chemical stability in dimethyl sulfoxide at pH 7.4 after 14 days; assay type: physicochemical; settings: buffer, pH 7.4, 336 h
# In short: (§2)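 DMSO stability followed over 14 days for non-metabolic degradation.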
# [4] = Half life in CD1 mouse plasma by UPLC-MS analysis; assay type: ADME, cell-free
# In short: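 Half-life in mouse plasma measured at 37 °C.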
# [5] = Chemical stability in dimethyl sulfoxide at pH 3 after 14 days; assay type: physicochemical; settings: buffer, pH 3, 336 h; in short: as §2
# [6] = Half life in CD1 mouse liver microsomes by UPLC-MS analysis; assay type: ADME, Microsome; settings: for half-life: CD1, mouse, liver microsomes
# In short: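 CD-1 female mouse liver microsomes in 0.1 M potassium phosphate pH 7.4 with EDTA and NADPH-regenerating solutions, 37 °C, shaken. Samples at 0, 0.5, 1 and 2 h quenched with cold acetonitrile containing caffeine internal standard. UPLC–MS (SIR) read-out. Log peak-area ratio versus time gives slope; k = −2.303 × slope, t1/2 = 0.693/k.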
# Trypanosoma brucei [7] = test: Antitrypanosomal activity against Trypanosoma brucei after 48 hrs; assay type: functional, organism-based
# [8] = Chemical stability in dimethyl sulfoxide at pH 5 after 14 days; assay type: physicochemical; settings: buffer, pH 5, 336 h; in short: as §2
# Mus musculus [9] = test: Stability of the compound in po dosed mouse blood; assay type: ADME, organism-based; settings: in vivo
# In short: (§3)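 Oral gavage of compound suspensions to female Balb/c mice; blood sampled retro-orbitally at 1, 2 and 4 h (one sample per mouse) and by cardiac puncture at 48 h. Parent compound and metabolites measured by UPLC–MS; metabolite identity assigned by MS/MS against a synthesized standard.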
# BJ = test: Cytotoxicity against human BJ cells after 72 hrs by alamar blue assay; assay type: cell-based
# [10] = Therapeutic index, ratio of EC50 for human cells to EC50 for Trypanosoma brucei; settings: human cells versus Trypanosoma brucei, read-out: Ratio EC50
# In short: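 Index = EC50 against the most sensitive mammalian line (HEK 293, Hep G2, BJ, Raji) divided by EC50 against T.b. brucei.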
# HEK293 = test: Cytotoxicity against human HEK293 cells after 72 hrs by alamar blue assay; assay type: cell-based; settings: hek293, 72 h
# HepG2 = test: Cytotoxicity against human HepG2 cells after 72 hrs by alamar blue assay; assay type: cell-based; settings: hepg2, 72 h
# Raji = test: Cytotoxicity against human Raji cells after 72 hrs by alamar blue assay; assay type: cell-based
# [11] = Aqueous solubility of compound in deionized water; assay type: physicochemical
# In short: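 Aqueous solubility measured in deionized water.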
# [12] = Chemical stability in phosphate buffered saline at pH 3 after 14 days; assay type: physicochemical; settings: buffer, pH 3, 336 h; in short: as §1
# [13] = Toxicity in human erythrocyte assessed as hemolysis at 10 uM after 5 hrs; assay type: cell-based; settings: erythrocytes, read-out: Activity
# In short: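 Human erythrocytes washed three times after spinning whole blood at 1000g for 5 min. Test compound at 10 µM final, 2% hematocrit. PBS negative control; 0.4% saponin dilution series as standard. After centrifugation, supernatant absorbance read at 414 nm and % hemolysis taken from the calibration curve. Triplicate.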
# [14] = Permeability of the compound assessed as ratio of compound in acceptor chamber to amount of compound in donor chamber at pH 7.4 by PAMPA assay; assay type: ADME
# Mus musculus [15] = test: Stability of the compound in po dosed mouse blood assessed as 3-(2-cyano-6-(3,4-dichlorobenzylamino)-9H-purin-9-yl)propanoic acid level after 1 hr; assay type: ADME, organism-based; settings: in vivo; in short: as §3
# Mus musculus [16] = test: Stability of the compound in po dosed mouse blood assessed as 3-(2-cyano-6-(3,4-dichlorobenzylamino)-9H-purin-9-yl)propanoic acid level; assay type: ADME, organism-based; settings: in vivo; in short: as §3
# [17] = Permeability of the compound assessed as ratio of compound in acceptor chamber to amount of compound in donor chamber at pH 3 by PAMPA assay; assay type: ADME
# Mus musculus [18] = test: Stability of the compound in po dosed mouse blood assessed as 3-(2-cyano-6-(3,4-dichlorobenzylamino)-9H-purin-9-yl)propanoic acid level after 4 hrs; assay type: ADME, organism-based; settings: in vivo; in short: as §3
# [19] = Permeability of the compound assessed as ratio of compound in acceptor chamber to amount of compound in donor chamber at pH 5 by PAMPA assay; assay type: ADME
# [20] = Ratio of plasma concentration mouse at 200 mg/kg, po to EC50 for Trypanosoma brucei; assay type: ADME, organism-based; design: dose 200 mg/kg, route oral; settings: in vivo
# Mus musculus [21] = test: Toxicity in mouse at 200 mg/kg, po qd for 10 days; assay type: organism-based; design: dose 200 mg/kg, route oral; settings: in vivo, 240 h
# In short: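 Five female Balb/c mice given 200 mg/kg daily by oral gavage for 10 days and monitored to day 30. One mouse sent for CBC, serum chemistry and necropsy on day 10 and another on day 30. Functional observational battery used.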
# [22] = system: Trypanosoma brucei rhodesiense; test: Antitrypanosomal activity against Trypanosoma brucei rhodesiense STIB900 infected in NMRI mouse assessed as increase of mouse survival time at 50 to 200 mg/kg, po qd
# [23] = Ratio of drug level in brain to plasma in mouse at 200 mg/kg, po after 24 hrs
# Trypanosoma brucei [24] = test: Antitrypanosomal activity against Trypanosoma brucei 221 infected in BALB/c mouse assessed as increase of mouse survival days at 200 mg/kg, po qd for 5 days relative to control; assay type: functional
# In short: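 Female Balb/C mice (10–12 weeks) infected on day 0 by IP injection of ~800 T.b. brucei 221 parasites (cultured in HMI-9 with 10% FBS and 10% Serum Plus, diluted to 8 × 10³ parasites/ml, 0.1 ml). Oral gavage of 200 mg/kg on days 0–4 in 20% ethanol/40% propylene glycol/10% PEG 400/30% PBS pH 7.4; vehicle controls. Mice were randomly assigned to groups. Parasitemia was counted by hemocytometer every third day from day 4. Survival days were recorded.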
# [25] = Toxicity in po dosed mouse assessed as maximum tolerated dosage; assay type: organism-based; settings: in vivo
# In short: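 Female balb/c mice, 10–12 weeks, housed individually. Oral gavage in a four-stage escalation: vehicle, then 50, 100 and 200 mg/kg. Some groups went on to 400 and 1000 mg/kg. Dose volume 0.1 ml per 20 g. Twelve mice per compound. A modified Irwin FOB was run for 15 min after each dose and at 1–48 h (gait, alertness, respiration, piloerection, vasodilation, vocalization). Necropsy, CBC and serum chemistry were done at 48 h.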
# [26] = Cmax in mouse plasma at 50 to 1000 mg/kg, po after 1 to 4 hrs
# [27] = Cmax in mouse plasma at 200 mg/kg, ip; assay type: ADME, organism-based; design: dose 200 mg/kg, route intraperitoneal
# [28] = Cmax in mouse plasma at 200 mg/kg, po; assay type: ADME, organism-based; design: dose 200 mg/kg, route oral
# In short: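 Female Balb/c mice given oral gavage suspensions (20% ethanol/40% propylene glycol/10% PEG 400/30% PBS pH 7.4), 0.1 ml per 20 g, at 50–1000 mg/kg. Retro-orbital blood (0.1 ml, EDTA) taken from a different mouse at 1, 2, 4 h, some also at 8, 12, 24 h, plus a 48 h cardiac bleed. Plasma precipitated with 3 parts cold acetonitrile; concentration by UV/HPLC.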
# Trypanosoma brucei [29] = test: Antitrypanosomal activity against Trypanosoma brucei 221 infected in BALB/c mouse assessed as decrease of parasitemia at 200 mg/kg, po qd for 5 days measured on day 4; assay type: functional, organism-based; design: dose 200 mg/kg
# In short: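 Female Balb/C mice (10–12 weeks) infected ip on day 0 with ~800 T.b. brucei strain 221 (0.1 ml of 8 × 10³ parasites/ml in unsupplemented HMI-9; parasites grown to 10⁷/ml in supplemented HMI-9). Randomized to oral gavage of 200 mg/kg suspension or vehicle (20% ethanol/40% propylene glycol/10% PEG 400/30% PBS pH 7.4) on days 0–4. Parasitemia counted by hemocytometer in saphenous blood every third day from day 4.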
# [30] = Ratio of plasma concentration mouse at 200 mg/kg, po to EC90 for Trypanosoma brucei; assay type: ADME, organism-based; design: dose 200 mg/kg, route oral; settings: in vivo
# Mus musculus [31] = test: Toxicity in mouse assessed as decreased movement at 2 to 8 mg/kg, iv measured after 30 seconds; assay type: organism-based; design: dose 2-8 mg/kg, route intravenous; settings: in vivo, 0.5 min
# In short: (§4)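 Female Balb/c mice dosed by lateral tail-vein injection of solubilized compound at 2, 4 and 8 mg/kg (0.4–1.6 mg/ml solutions, 0.1 ml per 20 g). Observed by a modified Irwin functional observational battery (gait, alertness, respiration, piloerection, vasodilation, vocalization).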
# Mus musculus [32] = test: Toxicity in mouse assessed as decreased movement at 2 to 8 mg/kg, iv measured immediately after dosing; assay type: organism-based; design: dose 2-8 mg/kg, route intravenous; settings: in vivo; in short: as §4
# Trypanosoma brucei [33] = test: Antitrypanosomal activity against Trypanosoma brucei 221 infected in BALB/c mouse assessed as decrease of parasitemia at 200 mg/kg, po qd for 5 days measured on day 6; assay type: functional, organism-based; design: dose 200 mg/kg
# [34] = Long term solid state stability of the compound at simulated tropical condition after 30 days; assay type: physicochemical; settings: 720 h
# Mus musculus [35] = test: Toxicity in mouse assessed as transient darkening of the eyes at 2 to 8 mg/kg, iv measured after 30 seconds; assay type: organism-based; design: dose 2-8 mg/kg, route intravenous; settings: in vivo, 0.5 min; in short: as §4
# [36] = Drug level in mouse brain at 200 mg/kg, po after 24 hrs; settings: read-out: Drug uptake
# Mus musculus [37] = test: Toxicity in mouse assessed as transient darkening of the eyes at 2 to 8 mg/kg, iv measured immediately after dosing; assay type: organism-based; design: dose 2-8 mg/kg, route intravenous; settings: in vivo; in short: as §4
# [38] = Cmax in mouse brain at 200 mg/kg, po
SMILES,Stability [1],Stability [2],Stability [3],half-life [4] [h],Stability [5],half-life [6] [h],EC50 (Trypanosoma brucei [7]) [nM],Stability [8],Stability (Mus musculus [9]),Activity (BJ),selectivity ratio [10],Activity (HEK293),Activity (HepG2),Activity (Raji),solubility [11] [µM],Stability [12],"hemolysis at 5 h, 10 µM [13] [%]",Ratio [14],Ratio [17],other results
Cc1cccc(C)c1-c1cccc(CNc2nc(C#N)nc3c2ncn3CCCO)c1,Stable,Stable,Stable,25.7,Stable,0.43,270,Stable,Unstable,Non-toxic,> 20,Non-toxic,Non-toxic,Non-toxic,1,Stable,1.1,,,
N#Cc1nc(NCc2ccc(Cl)c(Cl)c2)c2ncn(CCCO)c2n1,Stable,Stable,Stable,5.1,Stable,0.6,1400,Stable,,Non-toxic,> 20,Non-toxic,Non-toxic,Non-toxic,10.4,Stable,0.7,1300,1500,Stability (Mus musculus [15]): Unstable; Stability (Mus musculus [16]): > 50 µM; Stability (Mus musculus [18]): Unstable; Ratio [19]: 960
COCCCn1cnc2c(NCc3ccc(Cl)c(Cl)c3)nc(C#N)nc21,,,,40.9,,0.53,2400,,Unstable,,> 10,,,,4.2,,0.7,1770,1800,
N#Cc1nc(NCc2ccc(Cl)c(Cl)c2)c2ncn(CCCC(F)(F)F)c2n1,,,,177,,,530,,,,> 20,,,,0.3,,0.4,,,"Ratio [20]: 20; Activity (Mus musculus [21]): Non-toxic; Activity [22]: inactive; Kp at 24 h [23]: 2; Survival (Trypanosoma brucei [24]): 9.6 days; t1/2 ([6]; mouse, microsomes): Stable; MTD [25]: 1000 mg/kg; Cmax [26]: 6 µM; Tmax [27]: 4 h; Tmax [28]: 24 h; Activity (Trypanosoma brucei [29]): inactive; Ratio [30]: 10; Activity (Mus musculus [31]): Non-toxic; Activity (Mus musculus [32]): Non-toxic; Activity (Trypanosoma brucei [33]): inactive; Stability [34]: Stable; Activity (Mus musculus [35]): Non-toxic; concentration at 24 h [36]: 20 µM; Activity (Mus musculus [37]): Non-toxic; Tmax [38]: 4 h"
